This note sets out measurements from ChEMBL document CHEMBL2390835, “Synthesis and antimalarial testing of neocryptolepine analogues: addition of ester function in SAR study of 2,11-disubstituted indolo[2,3-b]quinolines” (Eur J Med Chem, 2013).

Data set [1] in a line: Inhibition of beta-haematin formation after 5 to 6 hrs by UV-vis spectamax plate reader analysis. Format: functional. The essentials: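 Detergent-mediated assay: compounds from DMSO stocks (20, 2, 0.4 mM) in duplicate, 0–1000 µM final. Added water and NP-40, then haematin at 100 µM final in 0.5 M acetate buffer pH 4.8. Incubated at 37 °C for 5–6 h. Pyridine added to 5% v/v final in HEPES pH 7.4 with acetone. Haem–pyridine absorbance read (405 nm). IC50 from sigmoidal fits.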

Data set [2] deals with Plasmodium berghei. The data set is described as follows: Antimalarial activity against Plasmodium berghei infected in Swiss mouse assessed as reduction in parasitaemia at 20 mg/kg, ip administered for 4 days measured on day 4 post last dose by FACS analysis relative to control. Format: functional. Set-up: scale not given: the % may be the effect or the level left. The conditions noted are these: route intraperitoneal. The essentials:
(§1)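 Intraperitoneal dosing at 20 mg/kg daily for four consecutive days. Parasitaemia read on day 4 and day 7. Activity is the difference between mean percent parasitaemia of the control group (n = 5 mice) and the treated group, expressed as a percent of control.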

Data set [3] relates to Plasmodium falciparum. The data set is described as follows: Antimalarial activity against chloroquine-sensitive erythrocytic stage of Plasmodium falciparum NF54 infected in human red blood cells assessed as growth inhibition after 72 hrs by [3H]-hypoxanthine incorporation assay.
A short description of data set [4]: Selectivity index, ratio of IC50 for rat L6 cells to IC50 for chloroquine-resistant erythrocytic stage of Plasmodium falciparum K1. Format: toxicity, cell-based. To be noted: read-out: Ratio IC50. The essentials: (§2)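 IC50 in rat L6 skeletal myoblasts divided by the antiplasmodial IC50 for the named strain. L6 cells were seeded at 4000 per well in RPMI 1640 with L-glutamine and 10% FBS and exposed to eleven 3-fold dilutions from 100 to 0.002 µg/mL for 70 h. Alamar Blue was then added for 2 h and fluorescence read at ex 536 / em 588 nm. IC50 by linear regression of the sigmoidal curves.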

In data set [5] the test system is Plasmodium falciparum. The data set is described as follows: Antimalarial activity against chloroquine-resistant erythrocytic stage of Plasmodium falciparum K1 infected in human red blood cells assessed as growth inhibition after 48 hrs by [3H]-hypoxanthine incorporation assay. Format: functional, organism-based. Put shortly:
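Erythrocytic P. falciparum in RPMI 1640 without hypoxanthine, with HEPES, NaHCO3, neomycin, Albumax, and human A+ red cells at 2.5% haematocrit and 0.3% parasitaemia. Compounds from a 10 mg/mL DMSO stock, eleven 3-fold dilutions from 100 to 0.002 µg/mL. Incubated 48 h at 37 °C (4% CO2, 3% O2), then 3H-hypoxanthine added for 24 h more. Cells harvested and counted by scintillation. IC50 by linear regression of the sigmoidal curves, mean of two independent assays.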

Data set [6] relates to Plasmodium falciparum. The data set is described as follows: Resistance index, ratio of IC50 for chloroquine-resistant erythrocytic stage of Plasmodium falciparum K1 to IC50 for chloroquine-sensitive erythrocytic stage of Plasmodium falciparum NF54. Format: functional.
Another data set concerns L6. The data set is described as follows: Cytotoxicity against rat L6 cells assessed as growth inhibition after 70 hrs by Alamar blue staining-based inverted microscopic analysis. Format: cell-based. The conditions noted are these: L6, 70 h. The essentials:
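L6 rat skeletal myoblasts, 4000 cells/well in RPMI 1640 with 1% L-glutamine (200 mM) and 10% FBS. Eleven 3-fold dilutions spanning 100 to 0.002 µg/mL. After 70 h, Alamar Blue added for 2 h more. Fluorescence read at ex 536/em 588 nm. IC50 from sigmoidal dose–inhibition curves by linear regression.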
Background: The colour change of resazurin is a common sign of viable cells or microbes.

Data set [7] relates to Plasmodium berghei. The data set is described as follows: Antimalarial activity against Plasmodium berghei infected in Swiss mouse assessed as reduction in parasitaemia at 20 mg/kg, ip administered for 4 days measured on day 7 by FACS analysis relative to control. Set-up: scale not given: the % may be the effect or the level left. The conditions noted are these: route intraperitoneal. Format: functional. Put shortly: as §1
(In general: Flow cytometry measures light scatter and fluorescence of single cells or particles in a stream.)

Data set [8] is described as follows: Selectivity index, ratio of IC50 for rat L6 cells to IC50 for chloroquine-sensitive erythrocytic stage of Plasmodium falciparum NF54. It counts as toxicity, cell-based. The conditions noted are these: read-out: Ratio IC50. The essentials: as §2
For another data set, the system named is MRC5. The data set is described as follows: Cytotoxicity against human MRC5 cells assessed as growth inhibition. It counts as cell-based.

For orientation: IC50 means the midpoint of a concentration-inhibition curve.

As to `COC(=O)c1ccc2nc3n(C)c4ccccc4c(NCCCN)c-3c2c1`, the IC50 is 48900 nM in [1], 24.8 nM in the data set with Plasmodium falciparum [3], 30.3 nM in the data set on Plasmodium falciparum [5] and 218 nM in the data set on L6. For the same molecule, the Activity with Plasmodium berghei [2] is given as 33.4%; in the data set on Plasmodium berghei [7], 72.5%. The figures for the selectivity ratio in data set [4] and in [8] were 7.19 and 8.79, respectively. Further, the “Ratio IC50” value with Plasmodium falciparum [6] was found to be 1.22.

Take `Cn1c2nc3ccccc3c-2cc2cc(Br)ccc21`: the IC50 with MRC5 is over 32000 nM.
